Assay results from publication PMC9939723 (Redox Biology, 2023).
“And” between values parts separate entries of the source, which are not always exact repeats. Identical values can stand only once. Like-named read-outs stand apart in the source and are kept apart here.

Legend:
[1] = system: carbapenem-resistant Acinetobacter baumannii (CRAB); assay: MIC by microbroth dilution against CRAB; assay type: cell-based; details: 24 h incubation
How it was run: (§1)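 Broth microdilution per CLSI guidelines in 96-well plates. Incubated 37 °C for 24 h, then read on a microplate reader.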

[2] = system: carbapenem-resistant Klebsiella pneumonia (BAA-1705); assay: MIC by microbroth dilution against CRKP; assay type: cell-based; details: 24 h incubation
How it was run: as §1

[3] = system: carbapenem-resistant Pseudomonas aeruginosa (BAA-2108); assay: MIC by microbroth dilution against CRPA; assay type: cell-based; details: 24 h incubation
How it was run: as §1

[4] = system: carbapenem-resistant Escherichia coli (BAA-2140); assay: MIC by microbroth dilution against CREco; assay type: cell-based; details: 24 h incubation
How it was run: as §1

[5] = system: vancomycin-intermediate Staphylococcus aureus (ATCC 700699); assay: MIC by microbroth dilution against VISA; assay type: cell-based; details: 24 h incubation
How it was run: as §1

CRAB = assay: Checkerboard microdilution assay, antibiotic with gold complexes; assay type: cell-based, Acinetobacter baumannii; details: for FIC index / MIC of antibiotic: CRAB; for MIC: Acinetobacter baumannii; for MIC of antibiotic: antibiotic alone
How it was run: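 Checkerboard in 96-well plates. Inoculum diluted per the CLSI broth microdilution method. Gold complex 0–20 μM crossed with antibiotic 0–240 μM. Growth inhibition read as OD600 on a plate reader.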

TrxR in CRAB = TrxR in CRAB (Acinetobacter baumannii, UniProt A0A0G4QN87); assay: Cellular TrxR activity assay; assay type: cell-based; details: read-out: IC50 inhibition of TrxR activity in CRAB; 2 h treatment of bacteria
TrxR in CRAB, sequence (A0A0G4QN87 1-315): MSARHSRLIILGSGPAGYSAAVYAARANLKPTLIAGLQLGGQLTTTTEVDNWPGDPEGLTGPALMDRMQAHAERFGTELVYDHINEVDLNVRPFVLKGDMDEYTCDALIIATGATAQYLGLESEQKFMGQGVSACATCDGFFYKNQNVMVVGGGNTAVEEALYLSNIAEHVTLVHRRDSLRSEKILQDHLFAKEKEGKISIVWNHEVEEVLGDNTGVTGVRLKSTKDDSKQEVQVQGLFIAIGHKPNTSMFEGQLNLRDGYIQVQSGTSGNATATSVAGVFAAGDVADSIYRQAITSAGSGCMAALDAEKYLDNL
How it was run: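 Cultures at OD600 0.4–0.6 exposed to 0, 0.5, 1, 2, 5, 10, 20 μM for 2 h. Pellets washed three times in PBS and normalised to OD600 0.7 ± 0.02. TrxR assayed with a kit: NADPH-driven DTNB reduction, 2-vinylpyridine added to block GSH, activity from the rate of TNB increase at 412 nm on a plate reader.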

TrxB expression in CRAB = assay: TrxB expression by qPCR; assay type: cell-based, Acinetobacter baumannii; details: 2 h
How it was run: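 Bacteria at initial OD600 0.4–0.5 exposed to compound and shaken 2 h at 37 °C. Total RNA extracted with a kit (lysis buffer, chloroform). TrxB mRNA measured by qPCR with 16S as internal control, 2^−ΔΔCt method, in triplicate.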

CRAB-induced peritonitis = assay: Murine peritonitis infection model; assay type: in vivo, BALB/c mice
How it was run: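 Male (n = 8/group) and female (n = 12/group) BALB/c mice, 18–22 g, infected i.p. with 200 μL CRAB (1 × 10^9 cfu/mL). Single i.p. dose of 5 mg/kg given 1 h post-infection; PBS as control. Survival followed for 72 h. Experiment repeated three times.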

purified rat liver TrxR = biological target: T1, purified rat liver TrxR (Rattus norvegicus, UniProt O89049); details: read-out: IC50 purified TrxR activity; previous report ref 38; cited from earlier work
T1 sequence (O89049 1-499): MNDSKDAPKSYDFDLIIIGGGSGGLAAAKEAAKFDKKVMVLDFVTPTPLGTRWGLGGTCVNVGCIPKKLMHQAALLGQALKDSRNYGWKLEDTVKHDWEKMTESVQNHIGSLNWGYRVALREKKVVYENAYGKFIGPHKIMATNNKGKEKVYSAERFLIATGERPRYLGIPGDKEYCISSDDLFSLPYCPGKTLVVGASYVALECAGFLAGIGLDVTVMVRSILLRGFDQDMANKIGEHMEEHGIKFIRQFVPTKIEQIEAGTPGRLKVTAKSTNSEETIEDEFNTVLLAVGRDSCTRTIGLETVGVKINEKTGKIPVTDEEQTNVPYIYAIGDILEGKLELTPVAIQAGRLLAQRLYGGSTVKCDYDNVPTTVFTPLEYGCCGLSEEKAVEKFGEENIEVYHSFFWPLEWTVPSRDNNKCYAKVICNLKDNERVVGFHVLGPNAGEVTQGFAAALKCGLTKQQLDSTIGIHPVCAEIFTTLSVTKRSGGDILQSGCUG

| Compound | MIC CRAB [1] | MIC CRKP [2] | MIC CRPA [3] | MIC CREco [4] | MIC VISA [5] | FIC index (CRAB; gold complex in combination with cefotaxime) | FIC index (CRAB; gold complex in combination with imipenem) | IC50 (TrxR in CRAB) [µM] | expression of TrxB (mRNA) (TrxB expression in CRAB) | mice surviving to 34 h (CRAB-induced peritonitis; female BALB/c, n = 12, i.p. 5 mg/kg 1 h after infection) | mice surviving to 24 h (CRAB-induced peritonitis; male BALB/c, n = 8, single i.p. 5 mg/kg 1 h after infection) | IC50 (purified rat liver TrxR) [µM] | MIC (CRAB; read-out: MIC of cefotaxime in the presence of H7) [µM] | MIC (CRAB; read-out: MIC of cefotaxime in the presence of H8) [µM] | MIC of antibiotic (CRAB) [µM] |
| --- | --- | --- | --- | --- | --- | --- | --- | --- | --- | --- | --- | --- | --- | --- | --- |
| CC(=O)OC[C@H]1O[C@@H]([S-])[C@H](OC(C)=O)[C@@H](OC(C)=O)[C@@H]1OC(C)=O.CCP(CC)CC.[Au+] [Auranofin] | 20 μM and 13.56 μg/mL | 40 μM and 27.12 μg/mL | 40 μM and 27.12 μg/mL | 40 μM and 27.12 μg/mL | 0.34 μg/mL and 0.5 μM | 0.625 | 0.75 | 6.31 | no effect | seven of the twelve mice | four of the eight mice | 0.0826 |  |  |  |
| CO/N=C(\C(=O)N[C@@H]1C(=O)N2C(C(=O)O)=C(COC(C)=O)CS[C@H]12)c1csc(N)n1 [Cefotaxime] |  |  |  |  |  |  |  |  |  |  |  |  | 30 | 30 | 240 |
| C[C@@H](O)[C@H]1C(=O)N2C(C(=O)O)=C(SCCN=CN)C[C@H]12 [Imipenem] |  |  |  |  |  |  |  |  |  |  |  |  |  |  | 240 |
